Our source for the Activity and Lactone formation values is ChEMBL document CHEMBL1155859, “Synthesis of hydantoin analogues of (2S,3R,4S)-4-hydroxyisoleucine with insulinotropic properties” (Bioorg Med Chem Lett, 2008).

A short description of data set [1]: Increase in insulin secretion in Sprague-Dawley rat pancreas assessed per Langerhans islet. The data set is classed as functional. The method in brief:
(§1)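 Islets from male Sprague-Dawley rats (360–390 g) are digested with collagenase XI (2.5 mg/ml, HBSS, 35 min, 37 °C), purified on a Histopaque gradient and handpicked. They are pre-incubated 60 min at 37 °C, 5% CO2, in KRB with 8.3 mM glucose. Medium insulin is measured by ELISA in pg/islet/h (n = 6–12) against untreated basal.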

The nature of data set [2]: Increase in insulin secretion in Sprague-Dawley rat pancreas at 75 uM assessed per Langerhans islet. It is filed as functional. The method in brief: as §1
The species named for a further data set is Rattus norvegicus. As to the kind of experiment: Increase in insulin secretion in Sprague-Dawley rat pancreatic Langerhans islets below 25 uM. It is filed as functional. Put shortly:
as §1

A short description of data set [3]: Lactone formation at pH 1 after 1 hr. As to conditions: buffer, pH 1, 1 h.
Data set [4] can be described thus: Lactone formation at pH 1 after 4 hrs. As to conditions: buffer, pH 1, 4 h.
Data set [5] can be described thus: Increase in insulin secretion in Sprague-Dawley rat pancreatic Langerhans islets at 200 uM. It is filed as functional. The method in brief: as §1
The nature of data set [6]: Increase in insulin secretion in Sprague-Dawley rat pancreatic Langerhans islets at 25 uM. The data set is classed as functional. Put shortly: as §1

SMILES strings stand for the structures. Calls of active or inactive are those of the source. The calls are words filed in the database; no cut-off is given here.

On to `C[C@@H]([C@H](C)O)[C@H](N)C(=O)O`, for which the Activity in data set [1] amounted to 45 pg/h; in data set [2] it was 100 pg/h. For the same compound, in the data set listed under Rattus norvegicus, the outcome was inactive. Besides, the Lactone formation in data set [3] is 10%; in data set [4], 32%.

Consider `C[C@@H]([C@H](C)O)[C@@H]1NC(=O)NC1=O`, for which, in data set [1], the Activity came to 100 pg/h.

Turning to `CCOc1cc(CC(=O)N[C@@H](CC(C)C)c2ccccc2N2CCCCC2)ccc1C(=O)O` [REPAGLINIDE], the Activity in data set [1] is 100 pg/h; in data set [5] it was 100%.

Turning to `C[C@@H]([C@H](C)O)[C@H]1NC(=O)NC1=O`, the Activity was 100 pg/h in data set [1] and 120% in data set [6].
